Laboratory results published in article PMC3182491 (Investigational new drugs, 2010).

Legend:
[1] = system: 17-71 canine B-cell lymphoma line; test: Annexin V-FITC/PI apoptosis detection by flow cytometry, 17-71 cells; type: cell-based
Procedure, shortened: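 Cells were seeded at 100,000 per well in fresh medium holding 0, 5, 10 or 20 µM test compound, alongside a vehicle control. They were exposed 24 or 48 h at 37 °C, 5% CO2. Apoptosis was read by Annexin V-FITC/PI staining and flow cytometry, in triplicate. Lines were kept as suspensions in DMEM with P/S, plus 10% FBS (17-71, GL-1) or 20% FBS (CA46). Time and concentration effects were tested by 2-way ANOVA with Tukey or Dunnett post hoc.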

[2] = Toxicity assessment of 48-hour IV constant rate infusion in healthy dogs; type: in vivo; conditions: dog
Procedure, shortened: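 Four healthy dogs from the kinetic study received IV test compound as a 10-min loading dose, then a constant-rate maintenance infusion for 48 h. […] Haematologic, non-haematologic and gastrointestinal effects were checked weekly for 4 weeks.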

[3] = molecular target: T1, caspase-3 (Canis lupus familiaris, UniProt Q8MKI5); test: Caspase-3 colorimetric assay in cell lysate, 17-71 cells; type: cell-based, canine; conditions: 10 or 20 µM, incubation ≤ 4 hours
T1 sequence (Q8MKI5 29-277): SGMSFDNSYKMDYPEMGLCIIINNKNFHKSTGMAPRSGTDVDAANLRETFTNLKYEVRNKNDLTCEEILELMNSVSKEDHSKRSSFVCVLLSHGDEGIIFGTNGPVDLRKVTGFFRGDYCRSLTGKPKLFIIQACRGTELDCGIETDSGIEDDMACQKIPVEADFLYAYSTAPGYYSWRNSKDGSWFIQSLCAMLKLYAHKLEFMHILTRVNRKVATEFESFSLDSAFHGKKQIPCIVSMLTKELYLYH
Procedure, shortened: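 Lymphoma cells were exposed to 10 or 20 µM test compound for 0, 1, 2, 4, 24 and 48 h at 37 °C, 5% CO2; hour 0 served as vehicle control. Lysates from 2 million cells per time point went into a colorimetric caspase-3 assay read at 405 nm, run in duplicate. Time points were compared to control by one-way ANOVA with Dunnett's test.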

With `C=CCc1cccc(/C=N/NC(=O)CN2CCN(Cc3ccccc3)CC2)c1O` [PAC-1] the “cells staining only for Annexin-V-FITC (early apoptosis)” value ([1]; 48 hour, 20 µM) was “approximately 70%”, the apoptotic cells ([1]; 48 hours, PAC-1 ≥ 10 µM) was at least 60% and the gastrointestinal toxicity ([2]; 48-hour CRI, 4 week monitoring, n=4) was “no clinically overt gastrointestinal toxicity”. It also gave an ALT ([2]; 48-hour CRI, Day 0) of 46.7 ± 34.1 U/L, a Calcium ([2]; 48-hour CRI, Day 0) of 10.3 ± 0.1 mg/dL and a Creatinine ([2]; 48-hour CRI, Day 0) of 0.9 ± 0.2 mg/dL. For the same compound, the Hematocrit ([2]; 48-hour CRI, Day 0) was 53.0 ± 3.8%, the Lymphocyte ([2]; 48-hour CRI, Day 0) was 1.9 ± 0.3 ×10^3 and the Neutrophil ([2]; 48-hour CRI, Day 0) was 5.4 ± 1.0 ×10^3. For the same compound, the Phosphorous ([2]; 48-hour CRI, Day 0) was 3.7 ± 0.4 mg/dL, the Platelet ([2]; 48-hour CRI, Day 0) was 1.9 ± 0.4 ×10^5 and the WBC ([2]; 48-hour CRI, Day 0) was 8.2 ± 1.5 ×10^3. It also gave an ALT ([2]; 48-hour CRI, Day 7) of 57.0 ± 34.6 U/L, a Calcium ([2]; 48-hour CRI, Day 7) of 10.5 ± 0.3 mg/dL and a Creatinine ([2]; 48-hour CRI, Day 7) of 1.0 ± 0.3 mg/dL. The Hematocrit ([2]; 48-hour CRI, Day 7) was 55.4 ± 1.3%, the Lymphocyte ([2]; 48-hour CRI, Day 7) was 1.3 ± 0.2 ×10^3 and the Neutrophil ([2]; 48-hour CRI, Day 7) was 5.0 ± 0.5 ×10^3. The Phosphorous ([2]; 48-hour CRI, Day 7) was 2.9 ± 0.9 mg/dL, the Platelet ([2]; 48-hour CRI, Day 7) was 1.8 ± 0.3 ×10^5 and the WBC ([2]; 48-hour CRI, Day 7) was 7.0 ± 0.4 ×10^3. The ALT ([2]; 48-hour CRI, Day 14) was 56.3 ± 46.7 U/L, the Calcium ([2]; 48-hour CRI, Day 14) was 10.2 ± 0.4 mg/dL and the Creatinine ([2]; 48-hour CRI, Day 14) was 0.9 ± 0.1 mg/dL. For the same compound, the Hematocrit ([2]; 48-hour CRI, Day 14) was 49.3 ± 6.0%, the Lymphocyte ([2]; 48-hour CRI, Day 14) was 1.9 ± 0.7 ×10^3 and the Neutrophil ([2]; 48-hour CRI, Day 14) was 4.3 ± 0.9 ×10^3. The Phosphorous ([2]; 48-hour CRI, Day 14) was 3.6 ± 0.3 mg/dL, the Platelet ([2]; 48-hour CRI, Day 14) was 2.0 ± 0.4 ×10^5 and the WBC ([2]; 48-hour CRI, Day 14) was 7.0 ± 0.4 ×10^3. It also gave an ALT ([2]; 48-hour CRI, Day 21) of 49.7 ± 29.0 U/L, a Calcium ([2]; 48-hour CRI, Day 21) of 10.4 ± 0.4 mg/dL and a Creatinine ([2]; 48-hour CRI, Day 21) of 1.0 ± 0.2 mg/dL. The Hematocrit ([2]; 48-hour CRI, Day 21) was 50.6 ± 3.4%, the Lymphocyte ([2]; 48-hour CRI, Day 21) was 1.5 ± 0.2 ×10^3 and the Neutrophil ([2]; 48-hour CRI, Day 21) was 5.9 ± 0.3 ×10^3. For the same compound, the Phosphorous ([2]; 48-hour CRI, Day 21) was 3.4 ± 0.4 mg/dL, the Platelet ([2]; 48-hour CRI, Day 21) was 2.2 ± 0.8 ×10^5 and the WBC ([2]; 48-hour CRI, Day 21) was 8.4 ± 0.6 ×10^3. The “tolerability of CRI giving ≥ 10 µM for ≥ 24 hours” value ([2]; IV CRI, n=4) was “well-tolerated by all dogs” and the “caspase-3 activity in cell lysate vs vehicle-treated control cells” value [3] was “failed to significantly increase”.
